Bioassay records as filed in PubChem BioAssay.
Most compounds without a hit are left out; they make up all but 1.2% or so of the library.
SR-BI DiI-HDL act: activators of SR-BI mediated DiI-HDL uptake, primary screen, ldlA[mSR-BI] CHO cells, DiI fluorescence; 3 h; 100 = double the neutral-control signal; activation, % at 12.5 µM; hit rate 0.096% among 320,000; AID 504775, 2011;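 active = mean replicate activation of at least 60% and every replicate at or above 60%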;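 note: 0% = median plate neutral-control signal and 100% = twice that signal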
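Test system: SR-BI-overexpressing, LDLR-lacking CHO cells; Medium: Ham's F12 with 0.5% BSA, HEPES 25 mM, pH 7.4; Schedule: 3 h, 37 °C; Technique: bottom-read fluorescence, 550/595 nm.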
Efflux pump inh: inhibitors of Candida efflux pumps in yeast, primary screen, S. cerevisiae, Nile Red, multiplex | S. cerevisiae Candida pump triplex | inhibition, % at 10 µM | hit rate 0.44% among 330,000;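 active = plate passing quality check with inhibition over a set limit, or well fluorescence over plate mean plus 4 SD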;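 note: Nile Red retained in pooled yeast measured as flow cytometry median fluorescence; 0% = buffer negative control and 100% = Enniatin B positive control; higher means more Nile Red kept so more efflux inhibition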
CaV13 ICDI inh: Disruptors of the CACNA1D IQ motif to Ca2+-dependent inactivation inhibitor domain association, primary screening, Förster resonance energy transfer in intact living …. inhibition, % at 12.3 µM. HEK cells, CFP/YFP FRET ICDI-IQ, plate reader, 10 min; percent FRET-ratio fall versus neutral wells. hit rate 0.098% among 340,000. AID 743397;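 active = mean replicate inhibition of at least 30% and at least 1% of replicates passing that level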;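 note: 0% = median of the neutral control wells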
SR-BI DiI inh: inhibitors of SR-BI mediated HDL lipid uptake, primary screen, ldlA[mSR-BI] cells, fluorescence, single point | AID 488896, 2010 | hit rate 0.96% among 320,000 | Scavenger receptor class B member 1 (Mus musculus), Q61009 | ldlA[mSR-BI] CHO cells, DiI-HDL uptake fluorescence, 3 h | inhibition, % at 12.5 µM;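 active = mean replicate inhibition of at least 70% and a set share of replicates each scoring 70 or more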;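 note: 0% = median of neutral control wells and 100% = median of positive control wells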
Target sequence (Q61009 whole entry, looked up): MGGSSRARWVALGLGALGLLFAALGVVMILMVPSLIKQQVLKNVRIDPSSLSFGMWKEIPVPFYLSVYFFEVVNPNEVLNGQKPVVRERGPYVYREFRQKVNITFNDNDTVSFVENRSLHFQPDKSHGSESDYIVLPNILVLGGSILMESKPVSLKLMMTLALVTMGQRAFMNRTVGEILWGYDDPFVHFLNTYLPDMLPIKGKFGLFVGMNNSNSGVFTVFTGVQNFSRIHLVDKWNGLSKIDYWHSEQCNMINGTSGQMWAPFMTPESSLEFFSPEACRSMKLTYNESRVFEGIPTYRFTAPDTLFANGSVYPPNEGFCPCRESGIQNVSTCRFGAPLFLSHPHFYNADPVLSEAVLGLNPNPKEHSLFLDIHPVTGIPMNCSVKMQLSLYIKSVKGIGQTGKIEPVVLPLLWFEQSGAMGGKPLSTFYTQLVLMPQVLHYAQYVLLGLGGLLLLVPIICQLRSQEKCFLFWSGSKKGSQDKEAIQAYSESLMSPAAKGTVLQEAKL
FN deposition inh: inhibitors of fibronectin matrix deposition, primary screen, AH1F cells, Alexa488-fibronectin fluorescence, plate reader; AH1F fibroblasts, overnight; inhibition, % at 12.6 µM; hit rate 0.086% among 350,000; AID 743247, 2014;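 active = mean inhibition across replicates of 30% or more, regardless of how many single replicates reach that level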;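 note: positive control wells lacked labelled fibronectin entirely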
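Assay system: AH1F fibroblasts / Quantity: 10000 cells per well / Medium: DMEM plus 2% serum, read in PBS / Reagent: labelled fibronectin 24 nM / Dosing: single dose, pinned / Times: 1 h cell attachment, overnight exposure to compound and label / Signal: fluorescence, ex 485 nm, em 525 nm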
The depositor's hits bear a star.

Screening O=C1/C(=C/c2ccc(N3CCOCC3)o2)SC(=Nc2ccccc2)N1CCc1c[nH]c2ccccc12 returned SR-BI DiI-HDL act -87, Efflux pump inh 0 and SR-BI DiI inh 87*.
For CC(C)NC(=O)N(C)C[C@H]1OCCCC[C@@H](C)Oc2ccc(NS(=O)(=O)c3cn(C)cn3)cc2C(=O)N([C@H](C)CO)C[C@H]1C the results were FN deposition inh 0.
CCCCCCCCCCn1ccc(=N)cc1 was read as SR-BI DiI-HDL act 14, Efflux pump inh 1, CaV13 ICDI inh -4, SR-BI DiI inh -14 and FN deposition inh 4.
CCN1/C(=C/c2sc(-c3ccccc3C)c[n+]2C)Sc2ccccc21 was read as SR-BI DiI-HDL act -51, CaV13 ICDI inh active, SR-BI DiI inh 51 and FN deposition inh -7.
CCCNC(=O)Nc1ccc2c(c1)OC[C@H](C)N(C(=O)c1ccccc1F)C[C@H](C)[C@@H](OC)CN(C)C2=O was read as FN deposition inh -9.
`CCN(CC)C(=O)c1cccc(NC(=O)c2cc(-c3ccccn3)nc3ccccc23)c1` gave SR-BI DiI-HDL act -75, Efflux pump inh 0, CaV13 ICDI inh -3, SR-BI DiI inh 75* and FN deposition inh 6.
For COc1cc(/C=N/NC(=S)NC2CC3CC2C2C=CCC32)ccc1O (configuration not stated) the results were SR-BI DiI-HDL act -73, Efflux pump inh 1, CaV13 ICDI inh -5, SR-BI DiI inh 73* and FN deposition inh 17.
C[C@@H]1CN([C@@H](C)CO)C(=O)c2cc(NS(=O)(=O)c3ccc(Cl)cc3)ccc2O[C@@H]1CN(C)C(=O)Nc1cccc2ccccc12 was read as FN deposition inh 3.
For COc1cccc(NC(=O)c2ccc(NS(=O)(=O)c3cccs3)cc2)c1 the results were SR-BI DiI-HDL act -77, CaV13 ICDI inh -5, SR-BI DiI inh 77* and FN deposition inh 3.
For CC1(C)Nc2ccc(O)cc2-c2c1ssc2=S the results were SR-BI DiI-HDL act -12, Efflux pump inh 0, CaV13 ICDI inh 0 and SR-BI DiI inh 12.
For Cc1ccc(NC2CC(=O)N(c3cccc([N+](=O)[O-])c3)C2=O)cc1 (configuration not stated) the results were SR-BI DiI-HDL act -83, Efflux pump inh 0, CaV13 ICDI inh -6 and SR-BI DiI inh 83*.
CC1=Nc2ccccc2/C1=C/c1nc(-c2ccc(C)s2)oc1O was read as SR-BI DiI-HDL act -103, Efflux pump inh 0, CaV13 ICDI inh -9 and SR-BI DiI inh 103*.
`O=C(Cc1cccc(NC(=O)C2CCCN(C(=O)CCc3ccccc3)C2)c1)Nc1cccc(C(=O)N2CCCC2)c1` (configuration not stated) gave SR-BI DiI-HDL act -78, Efflux pump inh 0, CaV13 ICDI inh -10, SR-BI DiI inh 78* and FN deposition inh -9.
For COc1cc(OC)cc(-c2sc3ccc(OC)cc3c2C#CCO)c1 the results were SR-BI DiI-HDL act -79, Efflux pump inh 0, CaV13 ICDI inh -10, SR-BI DiI inh 79* and FN deposition inh 9.
`C[C@H]1CC=CC[C@@H](c2cccc(Cl)c2)NC(=O)[C@H](C)N(C)C(=O)c2ccccc2O1` (mixture of isomers) gave FN deposition inh 5.
O=C1N[C@H](Cc2ccccc2)COCc2cn(nn2)CC[C@H]1Cc1ccc(-c2ccccc2)cc1 was read as FN deposition inh -19.
For O=C(N[C@@H]1CC[C@H](CCn2cc(C3(O)CCCC3)nn2)O[C@@H]1CO)c1ccccc1F the results were FN deposition inh -12.
Cc1nc2ccccc2n1S(=O)(=O)c1ccc(Br)cc1 was read as SR-BI DiI-HDL act 65*, Efflux pump inh 0, CaV13 ICDI inh -3, SR-BI DiI inh -65 and FN deposition inh -1.
`Cc1cc(/C=N/n2c(COc3ccccc3C)nc3ccccc3c2=O)c(O)c([N+](=O)[O-])c1` gave SR-BI DiI-HDL act -144, Efflux pump inh 0, CaV13 ICDI inh -4, SR-BI DiI inh 144* and FN deposition inh 10.
Screening O=C(N/N=C/c1sc2ccccc2c1O)c1cccc2ccccc12 returned SR-BI DiI-HDL act -106, Efflux pump inh 0, CaV13 ICDI inh -10 and SR-BI DiI inh 106*.
For CC(=O)c1c(C)[nH]c(C(=O)Nc2ccc(Cl)c(S(=O)(=O)N3CCOCC3)c2)c1C the results were SR-BI DiI-HDL act -79, Efflux pump inh -3, CaV13 ICDI inh -2, SR-BI DiI inh 79* and FN deposition inh -4.
CN1C(=O)c2cc(NC(=O)c3cncs3)ccc2OC[C@H]2O[C@@H](CC(=O)NCC3CC3)CC[C@@H]21 was read as FN deposition inh -17.
For C[C@H](CO)N1C[C@H](C)[C@H](CN(C)C(=O)Nc2ccc(C(F)(F)F)cc2)OCCCC[C@H](C)Oc2ccc(NC(=O)Nc3ccccc3)cc2C1=O the results were FN deposition inh -4.
CC(=O)Nc1ccc2c(c1)C(=O)N(C)C[C@H](C)[C@@H](CN(C)C)O2 was read as FN deposition inh -6.
CC1=NN(C(=O)c2ccccc2-n2cccc2)C(O)(C(F)(F)F)C1 (configuration not stated) was read as SR-BI DiI-HDL act 32, Efflux pump inh 0, CaV13 ICDI inh 1, SR-BI DiI inh -32 and FN deposition inh 1.
For COC(=O)c1[nH]c2cc(C)ccc2c1NC(=O)CN1CCOCC1 the results were SR-BI DiI-HDL act 1, Efflux pump inh 0, CaV13 ICDI inh -5, SR-BI DiI inh -1 and FN deposition inh -6.
`COc1ccc(/C=N/Nc2cc(C)nc(-n3nc(C)cc3C)n2)c(OC)c1` gave SR-BI DiI-HDL act -79, Efflux pump inh 0, CaV13 ICDI inh -3, SR-BI DiI inh 79* and FN deposition inh -6.
`CCC(CC)c1nc(C(N)=O)c2[nH]c(=O)n(-c3ccc(OC)c(OC)c3)c2n1` gave SR-BI DiI-HDL act 7, Efflux pump inh 0, CaV13 ICDI inh -3, SR-BI DiI inh -7 and FN deposition inh 3.
Screening CNC(=S)Nc1cc2oc3ccccc3c2cc1OC returned SR-BI DiI-HDL act -94, Efflux pump inh 0 and SR-BI DiI inh 94*.
Screening Oc1ccc(-c2nccs2)cc1 returned SR-BI DiI-HDL act 73*, CaV13 ICDI inh -5 and SR-BI DiI inh -73.
